In ChEMBL document CHEMBL1177753, “Cytotoxic bisbenzylisoquinoline alkaloids from the roots of Cyclea racemosa” (J Nat Prod, 2010) one finds IC50 data, which are given here for six molecules.

pIC50: −log10 of the molar value.

What all share (assay type): functional, cell-based
One experiment has as its system A2780. As to the kind of experiment: Cytotoxicity against human A2780 cells after 3 days by MTT assay. The conditions noted are these: A2780, 72 h. A digest of the protocol: (§1)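 Human tumor cells grown in RPMI-1640 with 5% fetal bovine serum. Freshly trypsinized cells seeded at 5000 cells per well in 96-well plates. Compounds added from DMSO-diluted stock. After three days of culture, attached cells stained with MTT, bound dye solubilized, absorbance read at 540 nm. IC50 taken as the concentration giving 50% growth inhibition, averaged from triplicate determinations.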
Background: Tetrazolium assays rely on reduction of a dye to a coloured formazan, in cell work by metabolically active cells.

In a further experiment the test system is Bel-7402. The experiment can be described thus: Cytotoxicity against human Bel7402 cells after 3 days by MTT assay. The conditions noted are these: Bel-7402, 72 h. A digest of the protocol: as §1
A further experiment concerns HCT-8. As to the kind of experiment: Cytotoxicity against human HCT8 cells after 3 days by MTT assay. The conditions noted are these: HCT-8, 72 h. A digest of the protocol:
as §1

Usually pIC50 stands for the negative decadic logarithm of the IC50, by convention in mol/L. A high value points to a low IC50. Consider `CC(=O)O[C@H]1C(=O)[C@@]2(C)[C@H]([C@H](OC(=O)c3ccccc3)[C@]3(O)C[C@H](OC(=O)[C@H](O)[C@@H](NC(=O)c4ccccc4)c4ccccc4)C(C)=C1C3(C)C)[C@]1(OC(C)=O)CO[C@@H]1C[C@@H]2O` [PACLITAXEL], for which the results for the negative-log IC50 (pIC50) in the experiment on A2780, in the experiment on Bel-7402 and in the experiment with HCT-8 were 6.19, 5.74 and 6.17, respectively.
For `COc1cc2c3cc1Oc1cc(ccc1O)C[C@@H]1c4c(cc(OC)c5c4Oc4ccc(cc4CO5)C[C@H]3N(C)CC2)CCN1C` [RACEMOSIDINE A], in that order: 5.17, 5.22 and 5.55.
For `COc1cc2c3cc1Oc1cc(ccc1O)C[C@H]1c4c(cc(OC)c(OC)c4Oc4ccc(cc4)C[C@H]3N(C)CC2)CCN1C` [RACEMOSIDINE B], in that order: < 5.00, 5.34 and 5.01.
Consider `COc1ccc2cc1Oc1cc3c(cc1OC)CCN(C)[C@@H]3Cc1ccc(cc1)Oc1c(OC)c(O)cc3c1[C@H](C2)N(C)CC3` [RACEMOSIDINE C], for which the results for the pIC50 in the experiment with A2780, in the experiment on Bel-7402 and with HCT-8 were < 5.00, 5.12 and 5.22, respectively.
For `COc1cc2c3cc1Oc1c(O)c(OC)cc4ccnc(c14)Cc1ccc(cc1)Oc1cc(ccc1O)C[C@H]3N(C)CC2` [RACEMOSININE B], in that order: < 5.00, < 5.00 and < 5.00.
For `COc1cc2c3cc1Oc1c(O)c(OC)cc4ccnc(c14)Cc1ccc(cc1)Oc1cc(ccc1O)C[C@H]3[N+](C)([O-])CC2` (stereo partly drawn) [RACEMOSININE C], in that order: < 5.00, < 5.00 and < 5.00.
